Counter-ions that a name gives are not always drawn. Like-named read-outs stand apart in the source and are kept apart here. Peptide text beside a SMILES is read from it.
Legend:
[1] = Plasma concentration of colistin sulfate in patients on CVVHDF; format: in vivo; conditions: human, iv, SD
Summary of the method: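 Adult patients on CVVHDF (AN69 polyacrylonitrile filter; blood flow 100–200 ml/min) received iv colistin sulfate infused over 0.5 h or 2 h. At steady state, samples were drawn from the dorsal foot artery just before dosing (Cmin) and at roughly 0.5, 1, 2, 4 and 6 h after. Plasma was stored at −80°C. Colistin A and B were measured separately by UHPLC-MS/MS on a HILIC column (LOQ 0.027 and 0.053 mg/l) and summed. AUC0−24h was calculated by the trapezoidal rule.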

[2] = cited from earlier work
[3] = cited from earlier work; for population typical value CL, previous research: critically ill patients
[4] = derived from preclinical studies; cited from earlier work
[5] = Population PK model; format: in vivo, human
Summary of the method: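 NONMEM 7.4 was fitted to 86 plasma concentrations from 20 CVVHDF patients, using FOCE to compare one- and two-compartment models. Interindividual variability was exponential. […] Validation used goodness-of-fit plots, a pcVPC with 1000 simulated patients and a 1000-sample bootstrap.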

[6] = cited from earlier work; remark: listed apart in the source
[7] = cited from earlier work; for population typical value of CL: critically ill patients
[8] = test system: isolated pathogens (CRO), mainly Klebsiella pneumoniae, Acinetobacter baumannii, Pseudomonas aeruginosa; assay: Drug sensitivity of isolated pathogens; format: cell-based; conditions: all isolated pathogens (CRO) of the 20 patients

CC[C@H](C)CCCCC(=O)N[C@@H](CCN)C(=O)N[C@H](C(=O)N[C@@H](CCN)C(=O)N[C@H]1CCNC(=O)[C@H]([C@@H](C)O)NC(=O)[C@H](CCN)NC(=O)[C@H](CCN)NC(=O)[C@H](CC(C)C)NC(=O)[C@@H](CC(C)C)NC(=O)[C@H](CCN)NC1=O)[C@@H](C)O [colistin sulfate] (HELM PEPTIDE1{[CC[C@H](C)CCCCC(=O)[*:2]].[Dab].T.[Dab].[Dab].[Dab].[dL].L.[Dab].[Dab].T}$PEPTIDE1,PEPTIDE1,5:R3-11:R2$$$V2.0)
AUC(0-t) [1]: 12500 ± 6410 ng·h/mL | steady-state trough concentration ([2]; CRRT group, p = 0.328 vs non-CRRT): 0.58 ± 0.30 mg/L | steady-state trough concentration ([2]; non-CRRT group): 0.64 ± 0.25 mg/L | population typical value CL, previous research ([3]; first of two values): 0.994 L/h | population typical value CL, previous research ([3]; second of two values): 1.5 L/h | plasma concentration range ([3]; non-CRRT patients): 0.28 to 6.20 mg/L | protein binding rate [4]: about 50% | Q, bootstrap median ([5]; bootstrap, 1000 samples): 27.15 L/h | V1, bootstrap median ([5]; bootstrap, 1000 samples): 20.58 L | V2, bootstrap median ([5]; bootstrap, 1000 samples): 34.71 L | θCysC, bootstrap median ([5]; bootstrap, 1000 samples): −0.537 | θwt, bootstrap median ([5]; bootstrap, 1000 samples): 1.189 | CL, bootstrap median ([5]; bootstrap, 1000 samples, 989 successful): 3.18 L/h | θCysC, final model estimate ([5]; effect of CysC on CL, (CYSC/2.31)^θ): −0.626 | θwt, final model estimate ([5]; effect of WT on CL, (WT/65)^θ): 1.030 | clearance ([5]; human, plasma, iv): 61.5 mL/min | Q, final model estimate ([5]; intercompartmental clearance, patients on CVVHDF): 25.30 L/h | V1, final model estimate ([5]; volume of distribution in the central compartment, patients on CVVHDF): 20.50 L | V2, final model estimate ([5]; volume of distribution in the peripheral compartment, patients on CVVHDF): 33.20 L | solubility in water [6]: water-soluble

polymyxin B sulfate
population typical value of CL ([7]; CVVH group): 4.52 L/h | AUC ([7]; CVVH group, p < 0.001 vs non-CVVH): 27.94 ± 10.92 mg·h/L | population typical value of CL ([7]; non-CVVH group): 1.95 L/h | AUC ([7]; non-CVVH group): 77.89 ± 35.66 mg·h/L

C[C@@H](O)[C@H]1C(=O)N2C(C(=O)O)=C(S[C@@H]3CN[C@H](C(=O)N(C)C)C3)[C@H](C)[C@H]12 [meropenem]
MIC [8]: ≥ 8 mg/L

Reference: article PMC11877486 (Science Progress, 2025)
